From ChEMBL document CHEMBL2331168, “Anticonvulsant evaluation of aminoalkanol derivatives of 2- and 4-methylxanthone” (Bioorg Med Chem, 2013)
The source made the active and inactive calls.

What was measured:
Mus musculus [1] = experiment: Neurotoxicity in albino mouse assessed as minimal motor impairment at 300 mg/kg, ip after 4 hrs by rotorod test; type: toxicity, organism-based; design: dose 300 mg/kg, route intraperitoneal; conditions: in vivo
Summary of the method: (§1)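 Male albino mice (Carworth Farms No. 1) were dosed ip with suspensions in 0.5% methylcellulose and put on a 1 in. knurled rod rotating at 6 rpm at set times after dosing. Neurotoxicity meant failure to stay on the rod for at least 1 min in each of three trials. Scored as impaired/tested.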

Mus musculus [2] = experiment: Neurotoxicity in albino mouse assessed as minimal motor impairment at 100 mg/kg, ip after 4 hrs by rotorod test; type: toxicity, organism-based; design: dose 100 mg/kg, route intraperitoneal; conditions: in vivo; summary of the method: as §1
Mus musculus [3] = experiment: Neurotoxicity in albino mouse assessed as minimal motor impairment at 100 mg/kg, ip after 1 hr by rotorod test; type: toxicity, organism-based; design: dose 100 mg/kg, route intraperitoneal; conditions: in vivo; summary of the method: as §1
Mus musculus [4] = experiment: Neurotoxicity in albino mouse assessed as minimal motor impairment at 100 mg/kg, ip after 0.25 hrs by rotorod test; type: toxicity, organism-based; design: dose 100 mg/kg, route intraperitoneal; conditions: in vivo; summary of the method: as §1
Mus musculus [5] = experiment: Anticonvulsant activity in albino mouse assessed as protection against subcutaneous pentetrazole-induced seizures at 100 mg/kg, ip after 4 hrs; type: functional, organism-based; design: dose 100 mg/kg
Summary of the method: (§2)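 Male albino mice (Carworth Farms No. 1) received compound ip in 0.5% methylcellulose, then pentetrazole 85 mg/kg sc in 0.9% NaCl at 0.5 or 4 h. Mice were watched for at least 30 min. Protection meant no threshold seizure, defined as a single clonic spasm lasting at least 5 s. Scored as protected/tested.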

Mus musculus [6] = experiment: Anticonvulsant activity in albino mouse assessed as protection against subcutaneous pentetrazole-induced seizures at 300 mg/kg, ip after 0.5 hrs; type: functional, organism-based; design: dose 300 mg/kg; summary of the method: as §2
Mus musculus [7] = experiment: Anticonvulsant activity in albino mouse assessed as protection against subcutaneous pentetrazole-induced seizures at 100 mg/kg, ip after 0.5 hrs; type: functional, organism-based; design: dose 100 mg/kg; summary of the method: as §2
Mus musculus [8] = experiment: Anticonvulsant activity in albino mouse assessed as protection against subcutaneous pentetrazole-induced seizures at 30 mg/kg, ip after 0.5 hrs; type: functional, organism-based; design: dose 30 mg/kg; summary of the method: as §2
Mus musculus [9] = experiment: Anticonvulsant activity in albino mouse assessed as protection against maximal electroshock-induced seizures at 300 mg/kg, ip after 4 hrs; type: functional, organism-based; design: dose 300 mg/kg
Summary of the method: (§3)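 Male albino mice (Carworth Farms No. 1) were given the compound ip as a suspension in 0.5% methylcellulose at 3–300 mg/kg. MES testing was at 0.5 and 4 h, sometimes also at 0.25 and 1 h. Current was 60 Hz, 50 mA, 0.2 s via corneal electrodes, with saline eye drops. Protection meant no hindlimb tonic extension, scored as protected/tested.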

Mus musculus [10] = experiment: Anticonvulsant activity in albino mouse assessed as protection against maximal electroshock-induced seizures at 100 mg/kg, ip after 4 hrs; type: functional, organism-based; design: dose 100 mg/kg; summary of the method: as §3
Mus musculus [11] = experiment: Anticonvulsant activity in albino mouse assessed as protection against maximal electroshock-induced seizures at 30 mg/kg, ip after 4 hrs; type: functional, organism-based; design: dose 30 mg/kg; summary of the method: as §3
Mus musculus [12] = experiment: Anticonvulsant activity in albino mouse assessed as protection against maximal electroshock-induced seizures at 100 mg/kg, ip after 1 hr; type: functional, organism-based; design: dose 100 mg/kg; summary of the method: as §3
Mus musculus [13] = experiment: Anticonvulsant activity in albino mouse assessed as protection against maximal electroshock-induced seizures at 300 mg/kg, ip after 0.5 hrs; type: functional, organism-based; design: dose 300 mg/kg; summary of the method: as §3
Mus musculus [14] = experiment: Anticonvulsant activity in albino mouse assessed as protection against maximal electroshock-induced seizures at 100 mg/kg, ip after 0.5 hrs; type: functional, organism-based; design: dose 100 mg/kg; summary of the method: as §3
Mus musculus [15] = experiment: Anticonvulsant activity in albino mouse assessed as protection against maximal electroshock-induced seizures at 30 mg/kg, ip after 0.5 hrs; type: functional, organism-based; design: dose 30 mg/kg; summary of the method: as §3
Mus musculus [16] = experiment: Anticonvulsant activity in albino mouse assessed as protection against maximal electroshock-induced seizures at 100 mg/kg, ip after 0.25 hrs; type: functional, organism-based; design: dose 100 mg/kg; summary of the method: as §3
[17] = Neurotoxicity in ip dosed albino mouse assessed as minimal motor impairment after 0.25 hrs by rotorod test; type: toxicity, organism-based; conditions: in vivo
Summary of the method: (§4)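 TD50, with 95% confidence intervals, was the ip dose causing neurotoxicity in 50% of male albino mice. Deficit was judged on the rotorod: a 1 in. knurled rod at 6 rpm, where failure to hold on for 1 min in each of three trials counted as deficit. Read at the stated time after dosing.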

Mus musculus [18] = experiment: Anticonvulsant activity in ip dosed albino mouse assessed as protection against subcutaneous pentetrazole-induced seizures after 1 hr; type: functional
Mus musculus [19] = organism: Mus musculus; experiment: Protective index, ratio TD50 for albino mouse to ED50 for albino mouse by maximal electroshock-induced seizure test after 1 hr; type: functional
Summary of the method: (§5)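 Protective index was calculated as mouse ip TD50 (rotorod) divided by mouse ip MES ED50, both obtained by quantitative dose-response testing at the stated post-dose time.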

Mus musculus [20] = experiment: Anticonvulsant activity in ip dosed albino mouse assessed as protection against maximal electroshock-induced seizures after 1 hr; type: functional
Summary of the method: (§6)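 ED50, with 95% confidence intervals, was the ip dose protecting 50% of mice in the MES test. It was measured at the stated post-dose time in male albino mice given suspensions in 0.5% methylcellulose. MES used 60 Hz, 50 mA, 0.2 s corneal stimulation, and the endpoint was abolition of hindlimb tonic extension.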

Mus musculus [21] = experiment: Neurotoxicity in albino mouse assessed as minimal motor impairment at 30 mg/kg, ip after 4 hrs by rotorod test; type: toxicity, organism-based; design: dose 30 mg/kg, route intraperitoneal; conditions: in vivo; summary of the method: as §1
Mus musculus [22] = experiment: Neurotoxicity in albino mouse assessed as minimal motor impairment at 10 mg/kg, ip after 0.5 hrs by rotorod test; type: toxicity, organism-based; design: dose 10 mg/kg, route intraperitoneal; conditions: in vivo; summary of the method: as §1
Mus musculus [23] = experiment: Neurotoxicity in albino mouse assessed as minimal motor impairment at 3 mg/kg, ip after 0.5 hrs by rotorod test; type: toxicity, organism-based; design: dose 3 mg/kg, route intraperitoneal; conditions: in vivo; summary of the method: as §1
Mus musculus [24] = experiment: Anticonvulsant activity in albino mouse assessed as protection against subcutaneous pentetrazole-induced seizures at 300 mg/kg, ip after 4 hrs; type: functional, organism-based; design: dose 300 mg/kg; summary of the method: as §2
Mus musculus [25] = experiment: Anticonvulsant activity in albino mouse assessed as protection against subcutaneous pentetrazole-induced seizures at 30 mg/kg, ip after 4 hrs; type: functional, organism-based; design: dose 30 mg/kg; summary of the method: as §2
Mus musculus [26] = experiment: Anticonvulsant activity in albino mouse assessed as protection against maximal electroshock-induced seizures at 3 mg/kg, ip after 0.5 hrs; type: functional, organism-based; design: dose 3 mg/kg; summary of the method: as §3
Mus musculus [27] = experiment: Neurotoxicity in albino mouse assessed as minimal motor impairment at 30 mg/kg, ip after 0.5 hrs by rotorod test; type: toxicity, organism-based; design: dose 30 mg/kg, route intraperitoneal; conditions: in vivo; summary of the method: as §1
Rattus norvegicus [28] = experiment: Neurotoxicity in Sprague-Dawley rat assessed as minimal motor impairment at 30 mg/kg, po after 1 hr by rotorod test; conditions: in vivo
Rattus norvegicus [29] = experiment: Neurotoxicity in Sprague-Dawley rat assessed as minimal motor impairment at 30 mg/kg, po after 4 hrs by rotorod test; conditions: in vivo
Rattus norvegicus [30] = experiment: Neurotoxicity in Sprague-Dawley rat assessed as minimal motor impairment at 30 mg/kg, po after 2 hrs by rotorod test; conditions: in vivo
Rattus norvegicus [31] = experiment: Neurotoxicity in Sprague-Dawley rat assessed as minimal motor impairment at 30 mg/kg, po after 0.5 hrs by rotorod test; conditions: in vivo
Rattus norvegicus [32] = experiment: Neurotoxicity in Sprague-Dawley rat assessed as minimal motor impairment at 30 mg/kg, po after 0.25 hrs by rotorod test; conditions: in vivo
[33] = Neurotoxicity in ip dosed albino mouse assessed as minimal motor impairment after 1 hr by rotorod test; type: toxicity, organism-based; conditions: in vivo; summary of the method: as §4
Mus musculus [34] = experiment: Protective index, ratio TD50 for albino mouse to ED50 for albino mouse by subcutaneous pentetrazole-induced seizure test after 0.5 hrs; type: functional
Mus musculus [35] = experiment: Anticonvulsant activity in ip dosed albino mouse assessed as protection against subcutaneous pentetrazole-induced seizures after 0.5 hrs; type: functional
Mus musculus [36] = organism: Mus musculus; experiment: Protective index, ratio TD50 for albino mouse to ED50 for albino mouse by maximal electroshock-induced seizure test after 0.5 hrs; type: functional; summary of the method: as §5
Mus musculus [37] = experiment: Anticonvulsant activity in ip dosed albino mouse assessed as protection against maximal electroshock-induced seizures after 0.5 hrs; type: functional; summary of the method: as §6
Rattus norvegicus [38] = experiment: Anticonvulsant activity in Sprague-Dawley rat assessed as protection against maximal electroshock-induced seizures at 30 mg/kg, po after 1 hr; type: functional, organism-based; design: dose 30 mg/kg
Summary of the method: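 Male Sprague-Dawley rats dosed orally at 30 mg/kg and tested at 0.25, 0.5, 1, 2 and 4 h. Seizures were induced by 60 Hz alternating current at 150 mA for 0.2 s through corneal electrodes, after a drop of 0.9% NaCl in each eye. Protection meant abolition of hindlimb tonic extension. Reported as protected/tested, usually 4 rats per time point.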

Mus musculus [39] = experiment: Neurotoxicity in albino mouse assessed as minimal motor impairment at 100 mg/kg, ip after 0.5 hrs by rotorod test; type: toxicity, organism-based; design: dose 100 mg/kg, route intraperitoneal; conditions: in vivo; summary of the method: as §1

Row | Structure (SMILES) | Activity (Mus musculus [1]) | Activity (Mus musculus [2]) | Activity (Mus musculus [5]) | Activity (Mus musculus [6]) | Activity (Mus musculus [7]) | Activity (Mus musculus [8]) | Activity (Mus musculus [9]) | Activity (Mus musculus [10]) | Activity (Mus musculus [11]) | Activity (Mus musculus [13]) | Activity (Mus musculus [14]) | Activity (Mus musculus [15]) | Activity (Mus musculus [21]) | Activity (Mus musculus [24]) | Activity (Mus musculus [25]) | Activity (Mus musculus [27]) | Activity (Rattus norvegicus [28]) | Activity (Rattus norvegicus [29]) | Activity (Rattus norvegicus [30]) | Activity (Rattus norvegicus [31]) | also measured
1 | COc1ccc2c(=O)c3cccc(CN(C)C(C)CO)c3oc2c1 (racemic) | Non-toxic | Non-toxic | inactive | inactive | inactive | inactive | Active | inactive | inactive | Active | inactive | inactive |  |  |  |  |  |  |  |  | Activity (Mus musculus [3]): Non-toxic; Activity (Mus musculus [4]): Non-toxic; Activity (Mus musculus [12]): inactive; Activity (Mus musculus [16]): inactive
2 | CC[C@@H](CO)NCc1ccc2oc3cc(OC)ccc3c(=O)c2c1 | Toxic | Non-toxic | inactive | inactive | inactive | inactive | Active | Active | inactive | Active | Active | Active | Non-toxic | inactive | inactive | Non-toxic | Non-toxic | Non-toxic | Non-toxic | Non-toxic | TD50 at 0.25 h [17]: > 400 mg/kg; ED50 (Mus musculus [18]): > 200 mg/kg; Ratio TD50/ED50 (Mus musculus [19]): >8.41; ED50 (Mus musculus [20]): 47.6 mg/kg; Activity (Mus musculus [22]): Non-toxic; Activity (Mus musculus [23]): Non-toxic; Activity (Mus musculus [26]): inactive; Activity (Rattus norvegicus [32]): Non-toxic
3 | CCC(CO)NCc1ccc2oc3cc(OC)ccc3c(=O)c2c1 (racemic) |  | Non-toxic | inactive | inactive | inactive | inactive | Active | inactive | inactive | Active | Active | inactive | Non-toxic | inactive | inactive | Non-toxic | Non-toxic | Non-toxic | Non-toxic | Non-toxic | TD50 at 1 h [33]: 213 mg/kg; Ratio TD50/ED50 (Mus musculus [34]): <0.43; ED50 (Mus musculus [35]): > 500 mg/kg; Ratio TD50/ED50 (Mus musculus [36]): 2.66; ED50 (Mus musculus [37]): 80 mg/kg; Activity (Rattus norvegicus [38]): inactive; Activity (Mus musculus [39]): Non-toxic; Activity (Rattus norvegicus [32]): Non-toxic
